Screening data from PubChem.
ABHD4 inh – ABHD4 inhibitors, primary screen, biochemical, fluorescence polarization, mouse | (Lyso)-N-acylphosphatidylethanolamine lipase (Mus musculus), Q8VD66 | purified mABHD4, FP-Rh probe fluorescence polarization | inhibition, % at 8.92 µM | 370,000 compounds, 0.54% hits;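 active means inhibition exceeding the mean over every tested compound plus 3 SD, cut at about 30% in these data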;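 further: 0% = plate median of compound wells and 100% = S159A mutant with DMSO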
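Assay system: wild-type mouse ABHD4 protein; compound: single nominal dose of 8.92 µM, 0.89% DMSO final; schedule: 45 min + 60 min at 25 °C; measured by: FP readout, ex 525 nm / em 598 nm; evaluation: % inhibition of FP-Rh probe binding versus controls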
PRMT1 FP inh – PRMT1 methyltransferase inhibitors, primary screen, biochemical, fluorescence polarization. recombinant PRMT1, activity-based probe fluorescence polarization. inhibition, % at 2.79 µM. 370,000 compounds, 1.3% hits. AID 652257, 2013;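 active means inhibition above about 21% made by adding two undisclosed values, limit read from the data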
HTRA1 inhibitor – HTRA1 serine protease inhibitors, primary screen, biochemical, fluorescence polarization, HTS; inhibition, % at 5.96 µM; Q92743; 340,000 compounds, 0.5% hits; recombinant HTRA1, FP-rhodamine activity-based probe; AID 504803, 2011; in the data active means inhibition above about 36%;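 further: 0% = enzyme with DMSO and 100% = wells lacking enzyme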
SIAE primary – human SIAE inhibitors, primary screen, biochemical, fluorescence polarization, FP-Rh probe, 1536-well HTS; Sialate O-acetylesterase (Homo sapiens), Q9HAT2; SIAE FP-Rh probe binding; inhibition, % at 9.66 µM; 370,000 compounds, 0.69% hits;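 active means inhibition above a cutoff: mean of compounds within the control limits plus 3 SD of those, cut at about 17% in these data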;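 further: 0% = plate median of compound wells and 100% = probe without SIAE protein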
Target sequence (Q9HAT2 whole entry, looked up): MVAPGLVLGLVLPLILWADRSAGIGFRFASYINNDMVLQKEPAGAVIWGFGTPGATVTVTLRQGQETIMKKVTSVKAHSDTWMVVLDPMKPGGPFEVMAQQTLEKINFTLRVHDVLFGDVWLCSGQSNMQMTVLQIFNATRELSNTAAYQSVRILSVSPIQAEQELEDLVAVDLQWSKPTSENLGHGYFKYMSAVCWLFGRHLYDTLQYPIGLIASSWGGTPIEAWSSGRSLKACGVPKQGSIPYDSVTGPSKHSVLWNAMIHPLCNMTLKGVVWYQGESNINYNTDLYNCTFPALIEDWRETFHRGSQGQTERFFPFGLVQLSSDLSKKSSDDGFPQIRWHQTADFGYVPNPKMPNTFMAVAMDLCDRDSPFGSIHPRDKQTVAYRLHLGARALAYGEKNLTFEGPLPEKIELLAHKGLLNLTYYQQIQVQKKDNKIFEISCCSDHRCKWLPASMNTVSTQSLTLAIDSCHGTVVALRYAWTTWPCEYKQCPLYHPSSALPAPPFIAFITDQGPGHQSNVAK
JMJD2C inh – inhibitors of GASC-1 histone demethylase, primary screen, biochemical, fluorescence, DELFIA europium; Lysine-specific demethylase 4C (Homo sapiens), Q9H3R0; GST-JMJD2C(1-420) H3K9me3 demethylation; inhibition, % at 2.35 µM; 330,000 compounds, 0.069% hits; AID 2099, 2009;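 active means more than half of a compound's replicate wells show inhibition beyond 50%, single wells judged on their own value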;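 further: signal counts dimethyl H3K9 product captured on neutravidin plate; 0% = median of DMSO wells and 100% = 0.3 times that DMSO median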
HTRA1 inh conf – HTRA1 protease inhibitors, retest, confirmation, biochemical, fluorescence polarization | AID 540248, 2011 | inhibition, % at 5.96 µM | 1,600 compounds, 66% hits | shares compounds with HTRA1 inhibitor | recombinant HTRA1, FP-rhodamine activity-based probe;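 active means mean inhibition over three repeats above a set limit taken from the earlier primary screen, cut at about 37% in these data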;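 further: 0% = HTRA1 with DMSO and 100% = wells lacking HTRA1; inhibitors block probe binding so polarization drops and inhibition rises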
PRMT1 confirm – PRMT1 methyltransferase inhibitors, confirmation, biochemical, fluorescence polarization, triplicate; shares compounds with PRMT1 FP inh; AID 687036, 2013; recombinant His-PRMT1, activity-based probe fluorescence polarization; inhibition, % at 2.79 µM; 3,300 compounds, 42% hits;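 active means mean inhibition across replicates above the hit cutoff derived for the earlier primary screen, cut at about 22% in these data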
ABHD4 confirm – ABHD4 inhibitors, retest, confirmation, biochemical, fluorescence polarization, mouse | shares compounds with ABHD4 inh | purified mABHD4, FP-Rh probe fluorescence polarization | inhibition, % at 8.92 µM | 1,800 compounds, 55% hits | AID 720658, 2013;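 active means mean inhibition across replicates above the hit cutoff set in the primary screen, cut at about 30% in these data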;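 further: 0% = wild-type ABHD4 with DMSO and 100% = catalytically dead S159A mutant with DMSO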
SIAE inh conf – human SIAE inhibitors, retest, confirmation, biochemical, fluorescence polarization, FP-Rh probe, triplicate; shares compounds with SIAE primary; SIAE FP-Rh activity-based probe; inhibition, % at 9.66 µM; 2,300 compounds, 13% hits;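 active means mean inhibition of the replicates above the hit cutoff set in the primary screen, cut at about 17% in these data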;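 further: 0% = SIAE with DMSO and probe and 100% = probe without SIAE; inhibitors lower polarization as more probe stays unbound to SIAE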
The depositor's hits bear a star; i = inactive; x = no result given. In the library only some 2.4% were active in any assay of this set; here they are far more common.

SMILES	ABHD4 inh	PRMT1 FP inh	HTRA1 inhibitor	SIAE primary	JMJD2C inh	HTRA1 inh conf	ABHD4 confirm	SIAE inh conf	others
CCOC(=O)C1=C(C)N=C2c3ccccc3C(=O)C2C1c1ccc(Cl)cc1 (stereo not drawn)	35*	0	38*	19*	-2	34	66*	6
O=C(CSc1nc(=O)n(CCCN2CCOCC2)c2c1CCCC2)Nc1cccc([N+](=O)[O-])c1	-8	6	-3	7	5	x	x	x
CCOC(=O)c1cc(C#N)c(=S)[nH]c1C	0	14	8	-9	11	x	x	x
O=C1C(NS(=O)(=O)c2cccs2)=C(N2CCN(c3cccc(C(F)(F)F)c3)CC2)C(=O)c2ccccc21	43*	10	45*	3	5	69*	70*	x
Oc1c(Cl)cc(Cl)cc1/C=N/NC(=S)NC1CC2C=CC1C2 (stereo not drawn)	39*	0	52*	20*	5	54*	41*	21*
COc1ccccc1N(C)S(=O)(=O)c1ccc(Cl)c(C(=O)NNC(=O)c2ccccc2O)c1	2	-1	34	-4	9	x	x	x
CCC(C(=O)NCc1ccccc1)n1c(CSCCOc2ccccc2)nc2ccccc21 (stereo not drawn)	-3	-3	x	0	x	x	x	x
CC(C)N1C(=O)CC(Nc2cccc3cccc(N)c23)C1=O (stereo not drawn)	36*	15	36*	32*	x	11	x	6
Cc1ccc(NC(=O)CSc2nc(N)cc(=O)[nH]2)cc1S(=O)(=O)N1CCOCC1	-7	1	-1	-7	4	x	x	x
CCOC(=O)C1(C)C=C(Nc2ccc(O)cc2)C(=O)N1c1ccc(O)cc1 (stereo not drawn)	76*	33*	55*	16	6	7	5	x
Cc1nc(SCC(=O)N(C)c2ccccc2)[nH]c(=O)c1C	3	-1	x	0	x	x	x	x
CCOc1cccc(CNc2ccc(O)cc2)c1OCc1ccccc1Cl	55*	10	52*	30*	7	15	31*	10
CCOC(=O)C1(C)C=C(Nc2ccc(OC)cc2)C(=O)N1c1ccc(OC)cc1 (stereo not drawn)	4	-4	2	11	2	x	x	x
Clc1cnc(N/N=C/c2ccncc2)c(Cl)c1	5	-4	3	2	-2	x	x	x
COc1cccc(/C=C2\SC(=S)N(CCCC(=O)N3CCCC3)C2=O)c1	-11	2	4	-6	1	x	x	x
C/C(CC(=O)N1CCN(C=O)CC1)=N\NC(=O)c1cc2ccccc2cc1O	40*	2	39*	20*	9	37*	35*	3
Oc1c(Br)cc(Br)cc1CNc1cccc2cccnc12	56*	12	70*	32*	5	32	-10	15
O=C1C=C(N2CCOCC2)c2cccc3cccc1c23	83*	102*	43*	47*	x	8	2	-2	PRMT1 confirm=-2
COc1cc(-c2nc(-c3ccccc3)c(-c3cccs3)[nH]2)cc(OC)c1O	35*	5	43*	20*	-11	35	44*	6
O=C(NNc1c2ccccc2nc2ccccc12)c1ccccc1O	28	4	51*	19*	2	39*	x	18*
O=c1c2ccccc2nc(N/N=C/c2c(O)ccc3ccccc23)n1O	34*	0	62*	18*	14	68*	34*	11
O=C1CCCC(O)=C1N=Nc1ccc(C(=O)O)cc1	29	6	40*	66*	-3	12	x	-2
c1ccc(Cn2ccc3ccc(-c4ccc5ccn(Cc6ccc(-c7ccccc7)cc6)c5c4)cc32)cc1	8	7	x	-7	x	x	x	x
O=C1C(N2CCOCC2)=Cc2cccc3cccc1c23	86*	101*	59*	49*	x	39*	83*	27*	PRMT1 confirm=77*
O=[N+]([O-])c1ccccc1C=NNC(=S)NN=Cc1ccccc1[N+](=O)[O-]	9	8	10	4	x	x	x	x
SMILES	ABHD4 inh	PRMT1 FP inh	HTRA1 inhibitor	SIAE primary	JMJD2C inh	HTRA1 inh conf	ABHD4 confirm	SIAE inh conf	others
O=C(N/N=C/c1cc(Br)cc([N+](=O)[O-])c1O)c1ccc(NC(=O)c2ccc(F)cc2)cc1	16	1	51*	53*	6	53*	x	0
O=C(NC1CCCCN(Cc2cccc(Cl)c2)C1=O)c1ccccn1 (stereo not drawn)	4	3	x	-1	x	x	x	x
Cc1nn(-c2ccccc2)c(N2CCCC2)c1/C=N/NC(=S)Nc1cc(C(F)(F)F)ccc1Cl	6	0	-5	8	3	x	x	x
C[C@H](O)[C@@H]1CN2CCc3ccc(-c4ccc5c(c4)OCO5)cc3[C@@H]2C[C@@H]1N(C)C(=O)Nc1ccccc1	-10	-2	x	-7	x	x	x	x
Cc1c(C)n(Cc2ccc(-c3ccccc3C(=O)O)cc2)c2ccc(C(=O)N[C@@H](C)c3ccc([N+](=O)[O-])cc3)cc12	9	5	x	-9	x	x	x	x
COc1cc(Cl)ccc1OC1(C)CCN(Cc2cccc(OC)c2OC)C1 (stereo not drawn)	5	0	x	7	x	x	x	x
O=C(O)COc1ccccc1/C=N/Nc1ccc(S(=O)(=O)Nc2ccc(Cl)cc2)cc1[N+](=O)[O-]	63*	5	54*	11	-5	88*	79*	x
C#CCN(Cc1ccco1)C(=O)c1nnc2c3ccccc3n(S(=O)(=O)c3ccc(C)cc3)c2n1	4	3	x	-13	x	x	x	x
O=C(O)c1ccccc1NS(=O)(=O)c1ccc(N/N=C/c2ccc(O)c(O)c2)c([N+](=O)[O-])c1	81*	33*	66*	-1	x	143*	100*	x	PRMT1 confirm=40*
O=C(O)COc1ccccc1C=NNc1ccc([N+](=O)[O-])cc1S(=O)(=O)Nc1ccc(Cl)cc1	5	13	-45	-12	-1	x	x	x
C=C(C)/C=C1/CN(Cc2ccc3c(c2)OCO3)C(=N)N1C(=O)OCc1ccccc1	-6	6	x	7	x	x	x	x
Cn1c(O)c(/C=N/NC(=O)c2cc3ccccc3cc2O)c2ccccc21	40*	3	54*	23*	11	55*	44*	10
COc1cccc(Sc2nc(-c3ccccc3)ncc2S(C)(=O)=O)c1	0	1	-9	-5	10	x	x	x
